Data: ChEMBL document CHEMBL5705890, “Antitumor activity of an allosteric inhibitor of centromere-associated protein-E” (Proc Natl Acad Sci U S A, 2010)

What was measured:
Assay type in all cases: functional
OVCAR-4 = assay: Anticancer activity against human OVCAR-4 cells assessed as cell growth inhibition measured after 72 hrs by DAPI staining based analysis
T47D = assay: Anticancer activity against human T47D cells assessed as cell doubling measured for 72 hrs by DAPI staining based analysis
CAL-27 [1] = assay: Anticancer activity against human CAL-27 cells assessed as cell growth inhibition measured after 72 hrs by DAPI staining based analysis
Procedure, shortened: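 Cells were seeded, and DNA content at 24 h after seeding (T0) was read by imaging of fixed, DAPI-stained cells. Cells were then exposed to a range of drug concentrations for a further 72 h (T72) and DNA content was read again. T72 values were normalized to T0, and GI50 was taken from curve fits as the concentration giving 50% growth inhibition relative to T0 and Ymax.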

CHL-1 = assay: Anticancer activity against human CHL-1 cells assessed as cell doubling measured for 72 hrs by DAPI staining based analysis
HOP-62 [2] = assay: Anticancer activity against human HOP-62 cells assessed as cell growth inhibition measured after 72 hrs by DAPI staining based analysis
[3] = Anticancer activity against human MT-3 cells assessed as cell growth inhibition measured after 72 hrs by DAPI staining based analysis
SJRH30 = assay: Anticancer activity against human SJRH30 cells assessed as cell growth inhibition measured after 72 hrs by DAPI staining based analysis
CRO-AP2 = assay: Anticancer activity against human CRO-AP2 cells assessed as cell growth inhibition measured after 72 hrs by DAPI staining based analysis
Procedure, shortened: (§1)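 Cells seeded, DAPI-stained DNA content of fixed cells read by imaging 24 h after seeding (T0), and again after a further 72 h exposure to a range of drug concentrations (T72). T72 values were normalized to T0. Curve fits gave the concentration producing 50% growth inhibition relative to T0 and Ymax (GI50).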

CCF-STTG1 = assay: Anticancer activity against human CCF-STTG1 cells assessed as cell doubling measured for 72 hrs by DAPI staining based analysis
Procedure, shortened: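 Cell-growth inhibition in 384-well plates. DNA content of fixed cells stained with DAPI was read by automated imaging 24 h after seeding (T0) and again after a further 72 h exposure to varying drug concentrations (T72). T72 values were normalized to T0, and curves were fitted to give the concentration causing 50% growth inhibition relative to T0 and Ymax (GI50).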

SW48 = assay: Anticancer activity against human SW48 cells assessed as cell growth inhibition measured after 72 hrs by DAPI staining based analysis
[4] = Anticancer activity against human MV-522 cells assessed as cell doubling measured for 72 hrs by DAPI staining based analysis
OVCAR-5 = assay: Anticancer activity against human OVCAR-5 cells assessed as cell growth inhibition measured after 72 hrs by DAPI staining based analysis
[5] = Anticancer activity against human NCI-H322T cells assessed as cell doubling measured for 72 hrs by DAPI staining based analysis
EKVX = assay: Anticancer activity against human EKVX cells assessed as cell doubling measured for 72 hrs by DAPI staining based analysis
SR = assay: Anticancer activity against human SR cells assessed as cell doubling measured for 72 hrs by DAPI staining based analysis
CAL-27 [6] = assay: Anticancer activity against human CAL-27 cells assessed as cell doubling measured for 72 hrs by DAPI staining based analysis
RL95-2 = assay: Anticancer activity against human RL95-2 cells assessed as cell growth inhibition measured after 72 hrs by DAPI staining based analysis
SK-OV-3 = assay: Anticancer activity against human SK-OV-3 cells assessed as cell doubling measured for 72 hrs by DAPI staining based analysis
A549 = assay: Anticancer activity against human A549 cells assessed as cell growth inhibition measured after 72 hrs by DAPI staining based analysis
Procedure, shortened: (§2)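 Cells were seeded and, after 24 h, DNA content was read as T0. Cells were then exposed to varying drug concentrations for a further 72 h (T72). Fixed cells were DAPI-stained and DNA content measured by automated imaging. T72 values were normalized to T0. GI50 is the concentration giving 50% growth inhibition between T0 and Ymax, obtained by curve fitting.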

BT-20 = assay: Anticancer activity against human BT-20 cells assessed as cell doubling measured for 72 hrs by DAPI staining based analysis
HCT-116 = assay: Antitumor activity against human HCT-116 cells in xenograft model assessed as difference between median time to endpoint time of treated versus control group at 125 mg/kg
BC-3 = assay: Anticancer activity against human BC-3 cells assessed as cell growth inhibition measured after 72 hrs by DAPI staining based analysis; procedure, shortened: as §2
FaDu = assay: Anticancer activity against human FaDu cells assessed as cell growth inhibition measured after 72 hrs by DAPI staining based analysis; procedure, shortened: as §1
Raji = assay: Anticancer activity against human Raji cells assessed as cell growth inhibition measured after 72 hrs by DAPI staining based analysis
SNB-19 = assay: Anticancer activity against human SNB-19 cells assessed as cell growth inhibition measured after 72 hrs by DAPI staining based analysis
MCF7 = assay: Anticancer activity against human MCF7 cells assessed as cell doubling measured for 72 hrs by DAPI staining based analysis
NCI-H526 = assay: Anticancer activity against human NCI-H526 cells assessed as cell doubling measured for 72 hrs by DAPI staining based analysis
Malme-3M = assay: Anticancer activity against human Malme-3M cells assessed as cell growth inhibition measured after 72 hrs by DAPI staining based analysis
HCC1954 = assay: Anticancer activity against human HCC1954 cells assessed as cell doubling measured for 72 hrs by DAPI staining based analysis
SK-N-DZ = assay: Anticancer activity against human SK-N-DZ cells assessed as cell doubling measured for 72 hrs by DAPI staining based analysis
OV-90 = assay: Anticancer activity against human OV-90 cells assessed as cell doubling measured for 72 hrs by DAPI staining based analysis
NCI-H520 = assay: Anticancer activity against human NCI-H520 cells assessed as cell growth inhibition measured after 72 hrs by DAPI staining based analysis
[7] = Anticancer activity against human BM-1604 cells assessed as cell doubling measured for 72 hrs by DAPI staining based analysis
Hep 3B2 = assay: Anticancer activity against human Hep3B cells assessed as cell growth inhibition measured after 72 hrs by DAPI staining based analysis
SK-N-FI = assay: Anticancer activity against human SK-N-FI cells assessed as cell doubling measured for 72 hrs by DAPI staining based analysis
SW780 = assay: Anticancer activity against human SW780 cells assessed as cell growth inhibition measured after 72 hrs by DAPI staining based analysis
SK-LMS-1 = assay: Anticancer activity against human SK-LMS-1 cells assessed as cell growth inhibition measured after 72 hrs by DAPI staining based analysis
HOP-62 [8] = assay: Anticancer activity against human HOP-62 cells assessed as cell doubling measured for 72 hrs by DAPI staining based analysis
NCI-H460 = assay: Antitumor activity against human NCI-H460 cells in xenograft model assessed as difference between median time to endpoint time of treated versus control group at 62.5 mg/kg

SMILES: CC(C)Oc1ccc(C(=O)N[C@H](CNC(=O)CN(C)C)Cc2ccc(-c3cn4cccc([C@H](C)O)c4n3)cc2)cc1Cl [GSK-923295A]
- GI50 (OVCAR-4): 30 nM
- Activity (T47D): 1.44
- GI50 (CAL-27 [1]): 47 nM
- Activity (CHL-1): 3.27
- GI50 (HOP-62 [2]): 20 nM
- GI50 [3]: 41 nM
- GI50 (SJRH30): 26 nM
- GI50 (CRO-AP2): 51 nM
- Activity (CCF-STTG1): 1.2
- GI50 (SW48): 25 nM
- Activity [4]: 2.81
- GI50 (OVCAR-5): 34 nM
- Activity [5]: 2.27
- Activity (EKVX): 2.69
- Activity (SR): 2.84
- Activity (CAL-27 [6]): 2.55
- GI50 (RL95-2): 49 nM
- Activity (SK-OV-3): 1.72
- GI50 (A549): 21 nM
- Activity (BT-20): 4.17
- Time (HCT-116): 10.4 days
- GI50 (BC-3): 88 nM
- GI50 (FaDu): 32 nM
- GI50 (Raji): 41 nM
- GI50 (SNB-19): 28 nM
- Activity (MCF7): 1.65
- Activity (NCI-H526): 1.49
- GI50 (Malme-3M): 51 nM
- Activity (HCC1954): 2.04
- Activity (SK-N-DZ): 1.81
- Activity (OV-90): 1.87
- GI50 (NCI-H520): 34 nM
- Activity [7]: 2.38
- GI50 (Hep 3B2): 164 nM
- Activity (SK-N-FI): 1.24
- GI50 (SW780): 30 nM
- GI50 (SK-LMS-1): 30 nM
- Activity (HOP-62 [8]): 1.82
- Time (NCI-H460): 15.4 days
